System: MS2 coat protein
Test: apparent Kd, MS2 coat protein; higher = weaker binding; RNA-MaP array; FMN 200 µM where present
Summary of the method: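 The titrant was SNAP-549-labelled MS2 coat protein, run from 0.7 or 1.5 nM in doubling steps to 3 µM. It was applied to designs transcribed by stalled E. coli RNA polymerase on Illumina sequencing-chip clusters, without ligand first and then with constant ligand, in 100 mM Tris-HCl pH 7.5, 80 mM KCl, 4 mM MgCl2, BSA, DTT, yeast tRNA and Tween-20. The apparent Kd is the median of filtered per-cluster binding-curve fits, with green signal normalised to red-channel RNA signal and control-cluster median Fmax.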

[1] = designed as: ON switch for flavin mononucleotide, no ligand
[2] = ligand present: flavin mononucleotide, designed as: ON switch for flavin mononucleotide
[3] = designed as: OFF switch for flavin mononucleotide, no ligand
[4] = ligand present: flavin mononucleotide, designed as: OFF switch for flavin mononucleotide

Row | Sequence | apparent Kd [1] | apparent Kd [2] | apparent Kd [3] | apparent Kd [4]
1 | GUAAUCAGUAAUAAAAGCCCGGGCGCAGAAGGCCAGACACAUGAGGAUCACCCAUGUAUCCCUAUGGAGGAUAUGUGUCACGUG | 72.8 nM | 22.9 nM |  | 
2 | GUACGUGGACAGAAGGCGACAUGAGGAUCACCCAUGUUGGCUCGCGUAUGAGCAAUCCGCAUGAUUGAGGAUAUGUCUGCGGGC |  |  | 9.05 nM | 49.7 nM
3 | GUACUACAUGAGGAUCACCCAUGUACAAAUGUACGAGGAUAUGCAUGGACGAAAGUUGGUGCAGAAGGCGUAGUAC | 24.9 nM | 24 nM |  | 
4 | GUACUGUAGUGAGGAUAUACGAGCUCGAUAGAGCGGCGAUCCAUAUAUACAUGAGGAUCACCCAUGUAGAAGGCACUUCAGUAC |  |  | 7.07 nM | 96.5 nM
5 | GUAGAGUAAGGAUAUGCUGAAUAGGAUAGAAUGGUUAGAAAGCAGAAGGUACAUGAGGAUCACCCAUGUAAUGU |  |  | 23.2 nM | 21.2 nM
6 | GUAGAGUAGUGAGGAUAUACGAGCUCGAUAGAGCGGCGAUCCAUUAAUACAUGAGGAUCACCCAUGUAGAAGGCACUUCUCUAC |  |  | 5.83 nM | 72 nM
7 | GUAGAGUAGUGAGGAUAUACGAGUUCGAUAGAACGGCGAUCCAAUAAUACAUGAGGAUCACCCAUGUAGAAGGCACUUCUCUAC |  |  | 9.33 nM | 112 nM
8 | GUAGCAACAUGAGGAUCACCCAUGUAGGAUAUCGCUAUUGUAAUCAUGAAACAUGAUUACAAUAGCGAGAAGGACAUAUGCUAG |  |  | 14.9 nM | 12.8 nM
9 | GUAGCAAUCGGAGGAUAUUCAUACCGGAAACGGACAUGAGGAUCACCCAUGUCGCGAAAGCGUUGGGAGAAGGCCGAUUGCUAC | 220 nM | 21.3 nM |  | 
10 | GUAGCAUAAUCAGGAUAUUCAGCGAAUAGAUAGACAUGAGGAUCACCCAUGUGGCGAAAGCCUAGGGAGAAGGGAUAAUGCUAC | 200 nM | 35.8 nM |  | 
11 | GUAGCAUACAGAGGAUAUCUUUACCGGAAACGGACAUGAGGAUCACCCAUGUGGCGAAAGCCUAGGGAGAAGGCUGAAUGCUAC | 11.6 nM | 12.3 nM |  | 
12 | GUAGCAUACCGAGGAUAUCUAUACCGGAAACGGACAUGAGGAUCACCCAUGUGGCGAAAGCCUUGGGAGAAGGCGGAAUGCUAC | 20.8 nM | 11.6 nM |  | 
13 | GUAGCAUACCGAGGAUAUUCAGGGCGUGAAUAAACAUGAGGAUCACCCAUGUGGCGAAAGCCUAGGGAGAAGGCGGAAUGCUAC | 25.9 nM | 19.1 nM |  | 
14 | GUAGCAUACCGAGGAUAUUCAUACCGAAAACGGACAUGAGGAUCACCCAUGUGGCGAAAGCCUUGGGAGAAGGCGGAAUGCUAC | 592 nM | 26.2 nM |  | 
15 | GUAGCAUACCGAGGAUAUUCAUACCGGAAACGGACAUGAGGAUCACCCAUGUGGCUAAUGCCUUGGGAGAAGGCGGAAUGCUAC | 568 nM | 21.7 nM |  | 
16 | GUAGCAUACCGAGGAUAUUCAUAGAAUAAAUAAACAUGAGGAUCACCCAUGUGGCGAAAGCCUAGGGAGAAGGCGGAAUGCUAC | 183 nM | 20.3 nM |  | 
17 | GUAGCAUUCCGAGGAUAUUCAGGGCGUGGAUAUACAUGAGGAUCACCCAUGUGGCGGAAGCCUAGGGAGAAGGCGGGCUGCUUC | 27.8 nM | 18.6 nM |  | 
18 | GUAGCAUUCUGAGGAUAUUCAUACCGGUAACGGACAUGAGGAUCACCCAUGUGGCGAAAGCCUUGGGAGAAGGCAGUAUGCUAC | 171 nM | 10 nM |  | 
19 | GUAGCAUUGAGAGGAUAUCCAUACCGGAAACGGACAUGAGGAUCACCCAUGUGGCGAAAGCCGUGGGAGAAGGCUCUAUGCUAC | 8.39 nM | 4.32 nM |  | 
20 | GUAGCUACUAUUAUACAUGAGGAUCACCCAUGUUACAUGGGUAAGGAUAUUGAAGUUAUGAUUAUCAAGAAGGUACUAUGCUAC | 511 nM | 118 nM |  | 
21 | GUAGCUAUCGGAGGAUAUUCAUACCGCAAACGGACAUGAGGAUCACCCAUGUGGCGAAAGCAUUGGGAGAAGGCCGAUAGCUAC | 22.5 nM | 5.68 nM |  | 
22 | GUAGCUAUCGGAGGAUAUUCAUACCGGAAAAGGACAUGAGGAUCACCCAUGUGGCGAAAGCCUUGGGAGAAGGCCGAUAGCUAC | 94.2 nM | 6.77 nM |  | 
